# hERG protect = hERG rescue from dofetilide block, primary screen, cell-based, CHO-hERG, FluxOR thallium flux, dofetilide IC70; Voltage-gated inwardly rectifying potassium channel KCNH2 (Homo sapiens), Q12809; dofetilide IC70 present; activation (rescue from dofetilide block), less the hit threshold, % at 10 µM; 310,000 compounds, 0.51% hits;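 active = activation above the mean of controls blocked by dofetilide plus 5 SD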;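 also: thallium influx through hERG after potassium depolarization seen as dye fluorescence rise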
# KCNQ1 pot = potentiators or activators of KCNQ1 channel, primary screen, cell-based, thallium flux, high-throughput; Potassium voltage-gated channel subfamily KQT member 1 (Homo sapiens), P51787; 310,000 compounds, 0.35% hits; CHO-K1 KCNQ1, thallium flux FluxOR fluorescence; active compounds read high; AID 2648, 2010; B-score at 10 µM;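 active = fluorescence ratio B-score, a plate-corrected score, at least three library SD, with initial intensity B-score within 5 SD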
#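 Doses: Single concentration per compound, DMSO matched to controls | Test system: KCNQ1-transfected CHO-K1 cells | Timing: 90 min dye loading and 20 min compound exposure, both at room temperature | Measured by: Kinetic FluxOR thallium fluorescence, 10-s 1-Hz baseline, 110-s post-stimulus read | Medium: Assay buffer with matched DMSO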
# KCNQ1 block = inhibitors of human KCNQ1 channel, primary screen, cell-based, thallium flux, high-throughput; B-score at 10 µM; Potassium voltage-gated channel subfamily KQT member 1 (Homo sapiens), P51787; CHO-K1 KCNQ1, FluxOR thallium flux fluorescence; active compounds read high; 310,000 compounds, 1.3% hits; AID 2642, 2010;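 active = compounds whose thallium flux B-score, printed positive for inhibition, exceeds three library SD while starting fluorescence stays within three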;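 also: channel opened by potassium depolarization with thallium stimulus after 20 min compound exposure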
# KCNK9 inh = KCNK9 potassium channel inhibitors, primary screen, HEK293 cells, thallium flux; Potassium channel subfamily K member 9 (Homo sapiens), Q9NPC2; FluxOR thallium flux fluorescence; active compounds read low; B-score at 10 µM; 310,000 compounds, 1.2% hits; AID 488922, 2010;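 active = ratio B-score over 3 SD below the library mean, with starting fluorescence within 5 SD of its mean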;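 also: negative B-score means less thallium flux so channel inhibition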
# KCNK3 block = human KCNK3 channel inhibitors, primary screen, CHO cells, FluxOR thallium flux, B-score | FluxOR fluorescence; active compounds read low | B-score at 10 µM | 340,000 compounds, 0.84% hits;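 active = B-score under library mean minus 4 SD, starting fluorescence ratio at most library mean plus 5 SD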;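 also: more negative B-score means stronger inhibition of thallium flux through KCNK3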
# Target sequence (O14649 whole entry, looked up): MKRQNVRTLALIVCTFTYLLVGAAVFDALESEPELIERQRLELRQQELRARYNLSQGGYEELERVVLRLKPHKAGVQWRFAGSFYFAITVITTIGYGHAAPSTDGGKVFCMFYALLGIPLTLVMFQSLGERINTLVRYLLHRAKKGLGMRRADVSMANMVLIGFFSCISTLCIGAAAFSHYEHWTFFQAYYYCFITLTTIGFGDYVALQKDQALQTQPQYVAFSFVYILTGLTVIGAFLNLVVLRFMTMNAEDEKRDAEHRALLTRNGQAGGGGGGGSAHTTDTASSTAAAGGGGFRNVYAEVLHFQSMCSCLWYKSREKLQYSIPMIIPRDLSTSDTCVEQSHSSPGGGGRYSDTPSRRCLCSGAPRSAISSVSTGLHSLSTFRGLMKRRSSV
# Cl transport mod = KCC2 cotransporter modulators, thallium flux, primary screen, cell-based, HEK293 KCC2, FluoZin-2 fluorescence, MLSMR. Solute carrier family 12 member 5 (Homo sapiens), Q9H2X9. KCC2 cells, thallium flux FluoZin-2 fluorescence. B-score of Tl+ flux slope (higher = more flux/activation; lower = inhibition) at 10 µM. 190,000 compounds, 2.2% hits. AID 1456, 2008;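 active = thallium flux slope and its plate-corrected score both differing from the plate sample mean at a set confidence after two filtering rounds, in either direction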;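 also: slope of fluorescence scaled to starting intensity during 10 to 20 s after thallium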
# KCC2 secondary = KCC2 modulators in sodium-free buffer, confirmation, cell-based, HEK293 KCC2, thallium flux, secondary assay. shares compounds with Cl transport mod. FluoZin2 fluorescence; active compounds read high. normalised thallium flux (F/F0 slope) at 10 µM. 3,700 compounds, 15% hits. AID 1713, 2009;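 active = thallium flux slope above the same plate's solvent-only control mean plus 3 SD; inconclusive = the two replicate wells disagree; inactive = no significant difference from solvent-only control wells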
# KCC2 bumet counter = thallium flux persisting under bumetanide in KCC2 cells, confirmation, counter-screen for KCC2 modulator project, cell-based, HEK293 KCC2, FluoZin2, secondary assay 3; normalized thallium flux at 10 µM; shares compounds with Cl transport mod; 3,700 compounds, 49% hits; AID 1714, 2009; HEK293-KCC2 + bumetanide/ouabain; active compounds read high;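 active = thallium entry rate above the same plate's blocked-transporter control wells by more than 3 SD; inconclusive = the two repeat wells disagree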;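 also: raw slope of fluorescence over initial fluorescence between 10 and 20 s after thallium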
# KCC2 secondary2 = KCC2 modulators without ouabain present, confirmation, cell-based, HEK293 KCC2, thallium flux, FluoZin2, secondary assay 2. shares compounds with Cl transport mod. thallium flux FluoZin2 fluorescence; actives lie on both sides; F/F0 rise rate, 10–20 s post-thallium. normalized thallium flux at 10 µM. 3,700 compounds, 23% hits;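 active = thallium flux slope more than 3 SD above or below the plate's solvent-only control mean, mostly below; inconclusive = the two repeat wells disagreed; inactive = no significant shift from solvent-only controls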;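 also: raw slope with 0.1% DMSO as baseline and bumetanide as block control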
# HEK counter1 = thallium flux modulation in parental HEK cells, confirmation, counter-screen for KCC2 modulator project, cell-based, counterscreen 1 | shares compounds with Cl transport mod | HEK293 parental cells, thallium flux FluoZin2, ouabain; baseline-ratio fluorescence slope, 10–20 s after thallium | thallium flux rate (normalised fluorescence) at 10 µM | 3,700 compounds, 46% hits;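 active = thallium flux rate significantly above the same plate's solvent-only control wells, beyond their mean plus 3 SD; inconclusive = the two replicate wells gave conflicting results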
# KCC2 ouabain = KCC2 inhibitors and activators, ouabain retest, confirmation, HEK-KCC2 cells; HEK293-KCC2, thallium flux FluoZin2 fluorescence; bidirectional: low = inhibitor, high = activator; AID 1717, 2009; raw Tl+ flux slope (below DMSO = inhibition, above = activation) at 10 µM; shares compounds with Cl transport mod; 3,700 compounds, 48% hits;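 active = thallium flux slope beyond 3 SD from same-plate DMSO control mean in most replicates, usually higher, sometimes lower; inconclusive = repeat tests gave conflicting results; inactive = no significant difference from controls in most replicates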;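 also: slope of initial-normalized fluorescence between seconds 10 and 20 after thallium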
# HEK counter2 = native HEK Tl+ uptake effects, second counter-screen – HEK cells, counterscreen 2, counter-screen for KCC2 modulator project, confirmation; HEK293 parental, thallium flux FluoZin-2 fluorescence slope; 3,700 compounds, 33% hits; AID 1718, 2009; shares compounds with Cl transport mod; thallium flux slope at 10 µM;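 active = thallium flux slope above the same plate's solvent-control mean plus 3 SD in both duplicate wells; inconclusive = duplicate wells that disagreed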;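 also: run without ouabain in cells lacking the KCC2 cotransporter; slope of fluorescence scaled to its starting value between 10 and 20 s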
# * marks the source's active call; other numbers are inactive results; i = inactive; ? = inconclusive; / = no result given. Compounds with a hit are over-represented: about 4.1% of the library has one in this group of screens.
SMILES,hERG protect,KCNQ1 pot,KCNQ1 block,KCNK9 inh,KCNK3 block,Cl transport mod,KCC2 secondary,KCC2 bumet counter,KCC2 secondary2,HEK counter1,KCC2 ouabain,HEK counter2
NC(=O)C1(NC2CCCCC2)CCN(Cc2ccccc2)CC1,/,/,/,/,i,/,/,/,/,/,/,/
COC(=O)[C@@]12CCCN1[C@H](c1ccc(-c3ccc4c(c3)OCO4)cc1)[C@H]1C(=O)N(C)C(=O)[C@H]12,/,/,/,/,i,/,/,/,/,/,/,/
CC(C)Cn1c(SCC(=O)Nc2cccnc2Cl)nnc1-c1ccco1,/,/,/,/,i,/,/,/,/,/,/,/
CCOC(=O)N1CCN(C(=O)c2ccc3c(=O)n(-c4ccc(OC)cc4)c(=S)[nH]c3c2)CC1,-4,i,i,i,i,-3.6*,0.015,0.0038,0.032,?,0.017,0.011
CN=c1sc2c(n1C)C(=O)c1ccccc1C2=O,/,/,/,/,i,/,/,/,/,/,/,/
S=c1[nH]nc(COc2ccccc2)n1/N=C/C=C/c1ccccc1,-9,i,i,i,i,12*,0.014*,0.14*,0.034,0.021*,0.056*,?
O=C(Cn1cnc2c(nnn2Cc2ccc(F)cc2)c1=O)N1CCCc2ccccc21,-6,i,i,i,i,-4*,0.016,0.0051,0.025*,0.0077,0.015,0.011
CN1CCC(N(C)C(=S)NC(=O)c2cc(-c3cccc(Br)c3)nc3ccccc23)CC1,-9,i,i,i,i,16*,0.0048,0.015*,0.035,0.012*,?,0.014*
O=[N+]([O-])c1cccc(COc2ccccc2CN2CCOCC2)c1,/,/,/,/,i,/,/,/,/,/,/,/
CC(C)Oc1cccc(C(=O)Nc2ccccc2N2CCOCC2)c1,-5,i,i,i,i,-8.5*,0.0081,0.0051,0.031,0.0069,0.033,0.011
Cn1c(=O)c2c(SCC(=O)N3CCCc4ccccc43)nc(C3CC3)nc2n(C)c1=O,-7,i,i,i,i,-1.1,/,/,/,/,/,/
C=CCn1c(-c2ccc(Cl)cc2)c[nH]c1=S,-9,i,i,i,i,5.2*,?,0.029*,0.034,0.011*,0.026,?
N#Cc1c(-c2cccs2)cc(-c2cccs2)[nH]c1=O,-6,i,i,i,i,-0.87,/,/,/,/,/,/
CC(=O)c1ccc(N(C(=O)Cn2nnc3ccccc32)C(C(=O)NC2CCCCC2)c2cn(C)nc2C)cc1 (stereo not given),-1,i,i,i,i,-0.6,/,/,/,/,/,/
Cc1cc(NC(=O)CCC(=O)N(Cc2ccco2)C2(C(=O)NC3CCCCC3)CCN(C)CC2)no1,-10,i,i,i,i,-5.9*,0.0056,0.0049,0.033,0.0073,0.019,0.011
CC1C(c2ccc3c(c2)OCO3)c2cc3c(cc2OC1N1CCOCC1)OCO3 (stereo not given),/,/,/,/,i,/,/,/,/,/,/,/
CCCCOc1ccc(-c2c(C#N)c(N)nc(SCC(N)=O)c2C#N)cc1,-6,i,i,i,i,-6.4*,0.0074,0.0066,0.032,0.0076,0.017*,?
Cc1cccc(C)c1-n1cccc1/C=C1\SC(=S)N(c2cccc(C(=O)O)c2)C1=O,-32,i,i,i,i,-4.5*,0.0062,0.004,0.029,0.0054*,0.015*,0.0083*
CCCCCCCN1N=C(C)C(C(=O)c2ccccc2)C1=O (stereo not given),-6,i,i,i,i,3.1*,0.008,0.024*,?,0.014*,0.03*,0.017*
COc1ccc(C/C(C)=N/NC(=S)Nc2ccccc2F)cc1,-4,i,i,i,i,55*,0.011,0.036*,0.04,?,0.039*,?
CCOc1ccc(CN(CCC#N)C(=S)NC(=O)c2ccccc2)cc1,-2,11*,i,i,i,30*,0.046*,0.12*,0.044*,0.073*,0.093*,0.03*
Cc1ccc(NS(=O)(=O)c2ccc(C)c(C(=O)Nc3ccc(S(=O)(=O)Nc4onc(C)c4C)cc3)c2)cc1,/,/,/,/,i,/,/,/,/,/,/,/
COC(=O)c1sc(NC(=O)c2ccc(Cn3cc(Cl)cn3)o2)c(C#N)c1C,-4,i,i,i,i,/,0.008,0.007,0.029,0.0064,0.042*,0.01
COc1ccc(CC(=O)Nc2ccc(C(C)=O)cc2)cc1,-23,i,i,i,i,-1.1,/,/,/,/,/,/
N#Cc1nc(Cc2cccc3ccccc23)oc1NCC1CCCO1 (stereo not given),-12,i,i,i,i,/,0.01,0.0064,?,0.0035,0.016*,0.011
N#Cc1ccc(-c2nc3ccccc3c(=O)n2O)cc1,-4,i,i,i,i,/,/,/,/,/,/,/

# Compound activity: PubChem, several laboratories
